Reference: ChEMBL document CHEMBL2384906, “Biological activity, design, synthesis and structure activity relationship of some novel derivatives of curcumin containing sulfonamides” (Eur J Med Chem, 2013)
Converted amounts (≈) assume the structure as drawn. The source made the active and inactive calls. No cut-off for these calls is given here.

Assays:
Escherichia coli [1] = assay: Antimicrobial activity against Escherichia coli ATCC 35218 after 24 hrs by broth micro serial dilution method; assay type: functional; details: ATCC 35218, 24 h
In short: (§1)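 This was broth microdilution in autoclaved Mueller-Hinton broth. 150 µL of compound per well was serially diluted […], and 50 µL of test organism was added. Plates were incubated 24 h at 37 °C and optical density was read.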

Escherichia coli [2] = assay: Antimicrobial activity against Escherichia coli ATCC 35218 assessed as diameter of inhibition zone at 20 uM after 24 hrs by Kirby -Baur disc diffusion method; assay type: functional; details: ATCC 35218, 24 h, read-out: DIZ
In short: (§2)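 Kirby-Bauer disc diffusion was used. Acetone stocks (160 µM) were serially doubled down to 80, 40 and 20 µM. 4 µL of each went onto 5 mm sterile paper discs, which were dried 30 min at 50 °C. Inoculum was 1.5 × 10⁸ CFU/mL diluted to 3 × 10² CFU/mL, and 50 µL was spread on Mueller-Hinton agar. After 24 h at 37 °C the inhibition-zone diameter was measured. Ciprofloxacin served as positive control.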

Escherichia coli [3] = assay: Antimicrobial activity against Escherichia coli ATCC 35218 assessed as diameter of inhibition zone at 40 uM after 24 hrs by Kirby -Baur disc diffusion method; assay type: functional; details: ATCC 35218, 24 h, read-out: DIZ; in short: as §2
Escherichia coli [4] = assay: Antimicrobial activity against Escherichia coli ATCC 35218 assessed as diameter of inhibition zone at 80 uM after 24 hrs by Kirby -Baur disc diffusion method; assay type: functional; in short: as §2
Pseudomonas aeruginosa [5] = assay: Antimicrobial activity against Pseudomonas aeruginosa ATCC 15499 after 24 hrs by broth micro serial dilution method; assay type: functional; details: ATCC 15499, 24 h; in short: as §1
Pseudomonas aeruginosa [6] = assay: Antimicrobial activity against Pseudomonas aeruginosa ATCC 15499 assessed as diameter of inhibition zone at 20 uM after 24 hrs by Kirby -Baur disc diffusion method; assay type: functional; in short: as §2
Pseudomonas aeruginosa [7] = assay: Antimicrobial activity against Pseudomonas aeruginosa ATCC 15499 assessed as diameter of inhibition zone at 40 uM after 24 hrs by Kirby -Baur disc diffusion method; assay type: functional; details: ATCC 15499, 24 h, read-out: DIZ; in short: as §2
Pseudomonas aeruginosa [8] = assay: Antimicrobial activity against Pseudomonas aeruginosa ATCC 15499 assessed as diameter of inhibition zone at 80 uM after 24 hrs by Kirby -Baur disc diffusion method; assay type: functional; details: ATCC 15499, 24 h, read-out: DIZ; in short: as §2
Salmonella typhi [9] = assay: Antimicrobial activity against Salmonella typhi ATCC 23564 after 24 hrs by broth micro serial dilution method; assay type: functional, Salmonella enterica subsp. enterica serovar Typhi; details: Salmonella enterica, ATCC 23564, 24 h
Salmonella typhi [10] = assay: Antimicrobial activity against Salmonella typhi ATCC 23564 assessed as diameter of inhibition zone at 20 uM after 24 hrs by Kirby -Baur disc diffusion method; assay type: functional, Salmonella enterica subsp. enterica serovar Typhi
Salmonella typhi [11] = assay: Antimicrobial activity against Salmonella typhi ATCC 23564 assessed as diameter of inhibition zone at 40 uM after 24 hrs by Kirby -Baur disc diffusion method; assay type: functional, Salmonella enterica subsp. enterica serovar Typhi
Salmonella typhi [12] = assay: Antimicrobial activity against Salmonella typhi ATCC 23564 assessed as diameter of inhibition zone at 80 uM after 24 hrs by Kirby -Baur disc diffusion method; assay type: functional, Salmonella enterica subsp. enterica serovar Typhi; details: Salmonella enterica, ATCC 23564, 24 h; read-out: DIZ
Bacillus cereus [13] = assay: Antimicrobial activity against Bacillus cereus MTCC 7350 after 24 hrs by broth micro serial dilution method; assay type: functional; details: MTCC 7350, 24 h; in short: as §1
Bacillus cereus [14] = assay: Antimicrobial activity against Bacillus cereus MTCC 7350 assessed as diameter of inhibition zone at 20 uM after 24 hrs by Kirby -Baur disc diffusion method; assay type: functional; in short: as §2
Bacillus cereus [15] = assay: Antimicrobial activity against Bacillus cereus MTCC 7350 assessed as diameter of inhibition zone at 40 uM after 24 hrs by Kirby -Baur disc diffusion method; assay type: functional; details: MTCC 7350, 24 h, read-out: DIZ; in short: as §2
Bacillus cereus [16] = assay: Antimicrobial activity against Bacillus cereus MTCC 7350 assessed as diameter of inhibition zone at 80 uM after 24 hrs by Kirby -Baur disc diffusion method; assay type: functional; details: MTCC 7350, 24 h, read-out: DIZ; in short: as §2
Staphylococcus aureus [17] = assay: Antimicrobial activity against Staphylococcus aureus ATCC 11632 after 24 hrs by broth micro serial dilution method; assay type: functional; details: ATCC 11632, 24 h; in short: as §1
Staphylococcus aureus [18] = assay: Antimicrobial activity against Staphylococcus aureus ATCC 11632 assessed as diameter of inhibition zone at 20 uM after 24 hrs by Kirby -Baur disc diffusion method; assay type: functional; in short: as §2
Staphylococcus aureus [19] = assay: Antimicrobial activity against Staphylococcus aureus ATCC 11632 assessed as diameter of inhibition zone at 40 uM after 24 hrs by Kirby -Baur disc diffusion method; assay type: functional; in short: as §2
Staphylococcus aureus [20] = assay: Antimicrobial activity against Staphylococcus aureus ATCC 11632 assessed as diameter of inhibition zone at 80 uM after 24 hrs by Kirby -Baur disc diffusion method; assay type: functional; details: ATCC 11632, 24 h, read-out: DIZ; in short: as §2
Mus musculus = assay: Antiinflammatory activity in mouse assessed as inhibition of carrageenan-induced increase in paw volume at 200 mg/kg administered 1 hr prior to carrageenan challenge measured after 3 hrs relative to control; assay type: functional
In short: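 Mice were fasted 2 h and placed in groups of five. Controls received saline i.p. Phenylbutazone was given at 100 mg/kg i.p., curcumin at 200 mg/kg i.p., and derivatives at 200 mg/kg. After 1 h, 0.1 mL of 1% carrageenan in saline was injected subplantar into the right hind paw. Paw volume was followed by plethysmometer for 3 h, and % inhibition was calculated as (Vc − Vt)/Vc × 100.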

HCT-116 = assay: Cytotoxicity against human HCT116 cells after 24 hrs by MTT assay; assay type: functional, cell-based
In short: (§3)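 The MTT assay seeded 5 × 10⁴ cells per well and grew them 24 h in RPMI 1640 with compound at 2.5–200 µM. Medium without cells was the blank and adriamycin the positive control. MTT was added for 4 h at 37 °C, formazan was solubilised, and absorbance was read at 570 nm. IC50 is the concentration that cuts viability 50% against untreated cells.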

QG-56 = assay: Cytotoxicity against human QG56 cells after 24 hrs by MTT assay; assay type: functional, cell-based; in short: as §3
HeLa = assay: Cytotoxicity against human HeLa cells after 24 hrs by MTT assay; assay type: functional, cell-based; in short: as §3
HepG2 = assay: Cytotoxicity against human HepG2 cells after 24 hrs by MTT assay; assay type: functional, cell-based; in short: as §3
Trichoderma viride [21] = assay: Antifungal activity against Trichoderma viride MTCC 1107 after 48 hrs; assay type: functional; details: MTCC 1107, 48 h
Trichoderma viride [22] = assay: Antifungal activity against Trichoderma viride MTCC 1107 assessed as zone of inhibition at 20 uM after 48 hrs by disc diffusion method; assay type: functional; details: MTCC 1107, 48 h, read-out: IZ
In short: (§4)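 Spores from 4-day potato dextrose agar cultures, suspended in sterile water at 1.5 × 10⁵ CFU/mL. 0.2 mL was spread on potato dextrose agar. 5 mm filter-paper discs soaked with test compound were laid on the lawn. Incubation was 48 h at 28 °C, then the inhibition zone was measured in mm. Fluconazole was the positive control and acetone the negative control.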

Trichoderma viride [23] = assay: Antifungal activity against Trichoderma viride MTCC 1107 assessed as zone of inhibition at 40 uM after 48 hrs by disc diffusion method; assay type: functional; details: MTCC 1107, 48 h, read-out: IZ; in short: as §4
Trichoderma viride [24] = assay: Antifungal activity against Trichoderma viride MTCC 1107 assessed as zone of inhibition at 80 uM after 48 hrs by disc diffusion method; assay type: functional; details: MTCC 1107, 48 h, read-out: IZ; in short: as §4
Curvularia lunata [25] = assay: Antifungal activity against Curvularia lunata MTCC 581 after 48 hrs; assay type: functional; details: MTCC 581, 48 h
Curvularia lunata [26] = assay: Antifungal activity against Curvularia lunata MTCC 581 assessed as zone of inhibition at 20 uM after 48 hrs by disc diffusion method; assay type: functional; details: MTCC 581, 48 h, read-out: IZ; in short: as §4
Curvularia lunata [27] = assay: Antifungal activity against Curvularia lunata MTCC 581 assessed as zone of inhibition at 40 uM after 48 hrs by disc diffusion method; assay type: functional; details: MTCC 581, 48 h, read-out: IZ; in short: as §4
Aspergillus flavus [28] = assay: Antifungal activity against Aspergillus flavus MTCC 1021 after 48 hrs; assay type: functional; details: MTCC 1021, 48 h
Curvularia lunata [29] = assay: Antifungal activity against Curvularia lunata MTCC 581 assessed as zone of inhibition at 80 uM after 48 hrs by disc diffusion method; assay type: functional; details: MTCC 581, 48 h, read-out: IZ; in short: as §4
Aspergillus flavus [30] = assay: Antifungal activity against Aspergillus flavus MTCC 1021 assessed as zone of inhibition at 80 uM after 48 hrs by disc diffusion method; assay type: functional; in short: as §4
Aspergillus niger [31] = assay: Antifungal activity against Aspergillus niger MTCC 1108 after 48 hrs; assay type: functional; details: MTCC 1108, 48 h
Aspergillus niger [32] = assay: Antifungal activity against Aspergillus niger MTCC 1108 assessed as zone of inhibition at 80 uM after 48 hrs by disc diffusion method; assay type: functional; in short: as §4
[33] = Salmonella enterica, ATCC 23564, 24 h, read-out: DIZ
[34] = ATCC 11632, 24 h, read-out: DIZ
[35] = Salmonella enterica subsp. enterica serovar Typhi

For `O=C(O)c1cn(C2CC2)c2cc(N3CCNCC3)c(F)cc2c1=O` [CIPROFLOXACIN], the MIC (Escherichia coli [1]) was 1.25 µM (≈ 0.414 µg/mL), the zone of inhibition at 20 µM (Escherichia coli [2]) was 29 mm and the zone of inhibition at 40 µM (Escherichia coli [3]) was 32 mm. For the same compound, the zone of inhibition at 80 µM (Escherichia coli [4]; ATCC 35218, 24 h, read-out: DIZ) was 36 mm, the MIC (Pseudomonas aeruginosa [5]) was 1.25 µM (≈ 0.414 µg/mL) and the zone of inhibition at 20 µM (Pseudomonas aeruginosa [6]; ATCC 15499, 24 h, read-out: DIZ) was 31 mm. It also gave a zone of inhibition at 40 µM (Pseudomonas aeruginosa [7]) of 34 mm, a zone of inhibition at 80 µM (Pseudomonas aeruginosa [8]) of 38 mm and an MIC (Salmonella typhi [9]) of 2.5 µM (≈ 0.828 µg/mL). It also gave a zone of inhibition at 20 µM (Salmonella typhi [10]; [33]) of 37 mm, a zone of inhibition at 40 µM (Salmonella typhi [11]; [33]) of 44 mm and a zone of inhibition at 80 µM (Salmonella typhi [12]) of 52 mm. For the same compound, the MIC (Bacillus cereus [13]) was 0.63 µM (≈ 0.209 µg/mL), the zone of inhibition at 20 µM (Bacillus cereus [14]; MTCC 7350, 24 h, read-out: DIZ) was 32 mm and the zone of inhibition at 40 µM (Bacillus cereus [15]) was 34 mm. It also gave a zone of inhibition at 80 µM (Bacillus cereus [16]) of 37 mm, an MIC (Staphylococcus aureus [17]) of 1.25 µM (≈ 0.414 µg/mL) and a zone of inhibition at 20 µM (Staphylococcus aureus [18]; [34]) of 29 mm. The zone of inhibition at 40 µM (Staphylococcus aureus [19]; [34]) was 32 mm and the zone of inhibition at 80 µM (Staphylococcus aureus [20]) was 36 mm.

For `COc1cc(/C=C/c2noc(/C=C/c3ccc(O)c(OC)c3)c2/N=N/c2ccc(S(=O)(=O)Nc3nc(C)cc(C)n3)cc2)ccc1O`, the inhibition in vivo at 200 mg/kg (Mus musculus) was 41.9%, the IC50 (HCT-116) was “Not Active” and the IC50 (QG-56) was “Not Active”. The IC50 (HeLa) was “Not Active”, the IC50 (HepG2) was “Not Active” and the MIC (Trichoderma viride [21]) was 80 µM (≈ 52.4 µg/mL). For the same compound, the zone of inhibition at 20 µM (Trichoderma viride [22]) was 9 mm, the zone of inhibition at 40 µM (Trichoderma viride [23]) was 11 mm and the zone of inhibition at 80 µM (Trichoderma viride [24]) was 13 mm. It also gave an MIC (Curvularia lunata [25]) of 80 µM (≈ 52.4 µg/mL), a zone of inhibition at 20 µM (Curvularia lunata [26]) of 9 mm and a zone of inhibition at 40 µM (Curvularia lunata [27]) of 11 mm. For the same compound, the MIC (Aspergillus flavus [28]) was greater than 80 µM, the zone of inhibition at 80 µM (Curvularia lunata [29]) was 13 mm and the “inhibition zone (IZ)” value (Aspergillus flavus [30]) was “inactive”. The MIC (Aspergillus niger [31]) was greater than 80 µM, the “inhibition zone (IZ)” value (Aspergillus niger [32]) was “inactive” and the MIC (Escherichia coli [1]) was greater than 80 µM. For the same compound, the “diameter of the inhibition zone (DIZ)” value (Escherichia coli [4]) was “inactive”, the MIC (Pseudomonas aeruginosa [5]) was 80 µM (≈ 52.4 µg/mL) and the “diameter of the inhibition zone (DIZ)” value (Pseudomonas aeruginosa [6]) was “inactive”. For the same compound, the zone of inhibition at 40 µM (Pseudomonas aeruginosa [7]) was 10 mm, the zone of inhibition at 80 µM (Pseudomonas aeruginosa [8]) was 15 mm and the MIC (Salmonella typhi [9]) was greater than 80 µM. For the same compound, the “diameter of the inhibition zone (DIZ)” value (Salmonella typhi [10]; [35]) was “inactive”, the “diameter of the inhibition zone (DIZ)” value (Salmonella typhi [11]; [35]) was “inactive” and the zone of inhibition at 80 µM (Salmonella typhi [12]) was 10 mm. The MIC (Bacillus cereus [13]) was greater than 80 µM, the “diameter of the inhibition zone (DIZ)” value (Bacillus cereus [14]) was “inactive” and the zone of inhibition at 40 µM (Bacillus cereus [15]) was 9 mm. For the same compound, the zone of inhibition at 80 µM (Bacillus cereus [16]) was 11 mm, the MIC (Staphylococcus aureus [17]) was greater than 80 µM and the “diameter of the inhibition zone (DIZ)” value (Staphylococcus aureus [18]) was “inactive”. For the same compound, the “diameter of the inhibition zone (DIZ)” value (Staphylococcus aureus [19]) was “inactive” and the zone of inhibition at 80 µM (Staphylococcus aureus [20]) was 12 mm.
